Assays:
[1] = folding enthalpy; higher = less favourable; fluorescence melt of hairpins on a sequencing array, two-state fit; conditions: sodium 0.088 M
Outline: (§1)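 On a sequenced MiSeq flow cell, library hairpins with annealed Cy3 and quencher oligos were imaged for Cy3 fluorescence in 2.5 °C steps up to 60 °C, in 50 mM Na-HEPES pH 8.0, 25 mM NaCl. Normalisation used pre-quench Cy3 and control constructs. Bootstrapped two-state fits gave melting temperature and folding enthalpy, combined by inverse variance across four replicates and with fitted temperatures raised by 9.35 °C to match UV melts.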

[2] = melting temperature; fluorescence melt of hairpins on a sequencing array, two-state fit, raised by 9.35 °C to match UV melts; conditions: sodium 0.088 M
Outline: as §1

Sequence | folding enthalpy [1] [kcal/mol] | Tm [2] [°C]
CGTGCGGAAACGCGAACG ((((((....)))..))) | -23.3 | 47.6
GATCCTGCCAAGGATC ((((((....)))))) | -38.6 | 65.6
GATCTGCGGCCAGATC ((((((....)))))) | -27.4 | 48.6
GAGTTCCGAAAGGACCTC (((.(((....))).))) | -28.8 | 47.2
GCAATCGAAAGATCGTGC ((((((....)))..))) | -16.1 | 28
GATCGTTTGACGATC ((((((...)))))) | -24.6 | 55.5
GATCGATAAATCGATC ((((((....)))))) | -39.9 | 52.3
GGATAGGGAAACCCATCC ((((.((....)).)))) | -29.4 | 39.8
GTCCGCGAAAGCGTGGAC ((((((....)))..))) | -16.9 | 54.8
GTTCGCGAAAGCGTGAAC ((((((....)))..))) | -13 | 40.5
GTGTACGAAAGTAGCAC ((((((....))).))) | -23.6 | 42.9
GTCATCGGAAACGGTGAC ((((.((....)).)))) | -38.1 | 55
GATGAGCGAAAGCTAATC (((.(((....))).))) | -24.9 | 46.6
GTGGCAGCGAAAGCTCAC (((..(((....)))))) | -12.4 | 43.7
GGATGCGGAAACACATCC (((((.(....).))))) | -44.2 | 47.9
GCATTCGAAAGAAAATGC ((((((....)))..))) | -24.8 | 34.6
GGTGCAGGAAACCGCACC (((((.(....).))))) | -45.1 | 57
GGTCAAGCGAAAGCTACC (((..(((....)))))) | -17.8 | 34.8
GGACGGCGAAAGCCATCC (((.(((....))).))) | -23.7 | 50
GTCAGAGAAATCTGAC ((((((....)))))) | -37.3 | 51.2
GACATAGGAAACTATGTC (((((((....))))))) | -35.6 | 53.5
CGCATGAAAATGCG (((((....))))) | -24.9 | 67.6
GCAACGGGAAACCATTGC ((((.((....)).)))) | -26.8 | 41.5

Sequence | folding enthalpy [1] [kcal/mol] | Tm [2] [°C]
GAGCTGGGAAACCAGCCC (.(((((....))))).) | -11.4 | 46.9
GGAGTAGGAAACTATTCC (((.(((....))).))) | -21.4 | 37.5
GCTTTGCGAAAGCAACGC ((.((((....)))).)) | -20.8 | 55.9
GAACCCGAAAGGGAATTC ((((((....)))..))) | -12.1 | 31.4
GATCTTTCGAAAGATC ((((((....)))))) | -40.8 | 49.3
GCGCCGCGAAAGCGTAGC ((..(((....)))..)) | -13.5 | 59.1
GGGTTTGAAAAAACCC ((((((....)))))) | -40 | 58.4
GGCTCGGGAAACCGAACC ((.((((....)))).)) | -29.7 | 48.8
GACCAAGCGAAAGCTGTC (((..(((....)))))) | -13.5 | 37.2
GGGTTCCCGAAAGGGCCC (((..(((....)))))) | -18.6 | 47.7
GAAGCCGGAAACGACTTC ((((.((....)).)))) | -34.4 | 46
CGGTCACGGAAACGTCCG (((..(((....)))))) | -10.3 | 38.7
GAACGGACGAAAGTCTTC (((..(((....)))))) | -7.13 | 20.7
GCCGGGCGAAAGCACAGC ((.(.((....)).).)) | -16.9 | 53.8
CGTACGGAAACGTGGACG ((((((....)))..))) | -15.1 | 35.2
CGGACCGGAAACGGCCG (((.(((....)))))) | -28.9 | 56
GCCATGCGAAAGCACTGC ((..(((....)))..)) | -10.4 | 31.8
GATCGCACCGCGATC ((((((...)))))) | -34 | 69
GATCCAAGGGTGGATC ((((((....)))))) | -32 | 48.4
GCGTAGCGAAAGCCCCGC (((..((....))..))) | -6.69 | 35.9
GGCTCTCCGAAAGGAGCC (((..(((....)))))) | -15 | 49
GTCTTCGAAAGAACGAC ((((((....))).))) | -21.2 | 37.6
GAACTAGGAAACTAGTCC (.(((((....))))).) | -20.4 | 29.7

Sequence | folding enthalpy [1] [kcal/mol] | Tm [2] [°C]
GATCCTCGGGAGGATC ((((((....)))))) | -37.7 | 56.1
GATCCGGCCACGGATC ((((((....)))))) | -41.6 | 67.5
GATCATTTCGATGATC ((((((....)))))) | -41.6 | 49.2
GATCGGTGCCCCGATC ((((((....)))))) | -29.1 | 57
GCGAATGGAAACGTTCGC (((((.(....).))))) | -38.4 | 56.7
GGGCTCGGAAACGGGCCC ((((.((....)).)))) | -43.6 | 66.9
GATCGTGGAAACATGATC ((((.((....)).)))) | -43.8 | 47.5
GTACGTGGAAACACACAC ((..(((....)))..)) | -10.8 | 27.4
GTCCAGGGAAACTTGGAC (((((.(....).))))) | -22.3 | 48.2
GCAACGGGAAACCATCGC ((.(.((....)).).)) | -12.5 | 27
GATCTGGACGCAGATC ((((((....)))))) | -47 | 51.3
GGATTGGGAAACCAGTCC (((.(((....))).))) | -31.1 | 46.9
GATCTAGTATTAGATC ((((((....)))))) | -37.5 | 47.1
GCAAGGCGAAAGCCATGC (((.(((....))).))) | -32.8 | 57.9
GCTACACGAAAGTGCAGC (((.(((....))).))) | -42.1 | 53.1
GGATCCGAAAGGAACTCC ((((((....)))..))) | -13.3 | 34.7
GCGTTCGCACGC ((((....)))) | -18.8 | 56.5
GTTAGGCCGAAAGGCAAC (((..(((....)))))) | -9.31 | 32.1
GTGTAGGGAAACCTATGC (..((((....))))..) | -12.2 | 30.9
GGCTTGTCGAAAGACGCC (((..(((....)))))) | -18.5 | 49.9
GTGGCTCGAAAGAGCAC (((.(((....)))))) | -11.8 | 51.2
GCTTTCCGAAAGGAGAGC (((.(((....))).))) | -38.7 | 54.8
GCGGCCGAAAGGCGCCGC ((((((....)))..))) | -14.9 | 62.8

Sequence | folding enthalpy [1] [kcal/mol] | Tm [2] [°C]
GATGTTGGAAACAACATC (((((((....))))))) | -44.6 | 58.4
GCGTTGCGAAAGCTTCGC (((..((....))..))) | -14.3 | 64
GATCTAGTTATAGATC ((((((....)))))) | -33.8 | 48.9
GGTTGCGAAAGCAGCACC ((((((....)))..))) | -12.4 | 41
GATCTAAATTTAGATC ((((((....)))))) | -32.3 | 44.3
GATCCCAGCTGGGATC ((((((....)))))) | -46.9 | 62.3
GTAAATACGAAAGTATAC (((..(((....)))))) | -9.48 | 25
GATCCGCGCTCGGATC ((((((....)))))) | -37.3 | 57.4
GGAGGATCGAAAGATTCC (((..(((....)))))) | -19.1 | 28.4
GCGGAGAAATCCGC (((((....))))) | -29.1 | 61.8
GAGTACGAAAGTAAGCTC ((((((....)))..))) | -14.9 | 29.3
GATCGTCGCACGATC ((((((...)))))) | -37.9 | 58.2
CGCGGAACGCTCCGCG ((((((....)))))) | -28.9 | 57.4
GCCTGCGAAAGCATGGGC ((((((....)))..))) | -21.4 | 56.7
GCCCATGGAAACGTGGGC (((((.(....).))))) | -38.2 | 59
GTTCGAGGAAACTCGGAC ((.((((....)))).)) | -40.9 | 51.3
GGGGTAGGAAACTGCCTC (.((.((....)).)).) | -25.1 | 38
GTGGTCGAAAGACGCCAC ((((((....)))..))) | -15.9 | 39.6
GCCTGAGGAAACCCAGGC (((((.(....).))))) | -36.5 | 53.2
GCACGCCGAAAGGCTGC (((.(((....)))))) | -21.8 | 64.6
GGCAATTCGAAAGAAGCC (((..(((....)))))) | -24.7 | 37.8
GATCAAATAATTGATC ((((((....)))))) | -27.9 | 34.7
GTAGTGGGAAACCACTGC (.(((((....))))).) | -19.4 | 50.6
